In brackets after ≈: the same amount, converted by molar mass.
Experiments:
Rattus norvegicus [1] = experiment: Antiinflammatory activity in Sprague-Dawley rat assessed as reduction in carrageenan-induced paw edema at dose molar equivalent to 15 mg/kg, po after 5 hrs (RVb = 65.2+/- 1.96%); set-up: scale not given: the % may be the effect or the level left
[2] = Antioxidant activity in stomach assessed as catalase activity measured per mg of protein (RVb = 28.38 +/- 2.85 U); format: functional
[3] = Aqueous solubility at pH. 4; format: physicochemical
[4] = Antioxidant activity in stomach assessed as lipid peroxidation measured per mg of protein (RVb = 4.61 +/- 1.28 nmole); format: functional, tissue-based
Rattus norvegicus [5] = experiment: Antiinflammatory activity in Sprague-Dawley rat assessed as reduction in carrageenan-induced paw edema at dose molar equivalent to 15 mg/kg, po after 2 hrs (RVb = 68.8 +/- 2.06%); set-up: scale not given: the % may be the effect or the level left
[6] = Chemical stability assessed as half life of hydrolysis at pH 7.4; format: physicochemical; settings: buffer
Procedure, shortened: (§1)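 Compound dissolved in preheated HCl buffer pH 2 or isotonic phosphate buffer pH 7.4 and held at 37 °C. Pseudo-first-order rate constants taken from semilog plots of concentration versus time.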

[7] = Partition coefficient log P by shake flask method; format: physicochemical; settings: octanol/water
Procedure, shortened: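 Shake flask in n-octanol/phosphate buffer pH 7.4. Compound-saturated octanol shaken with an equal volume of buffer for 24 h at 25 °C, then left 30 min to separate. Both phases quantified by UV against calibration plots.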

Rattus norvegicus [8] = experiment: Antiinflammatory activity in Sprague-Dawley rat assessed as reduction in carrageenan-induced paw edema at dose molar equivalent to 15 mg/kg, po after 3 hrs (RVb = 81.1+/- 2.43 %); set-up: scale not given: the % may be the effect or the level left
[9] = Antioxidant activity in stomach assessed as myeloperoxidase activity relative to control; format: functional
Procedure, shortened: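 Stomach homogenate from ulcer-study rats (0.01 M phosphate buffer), spun 10,000 rpm, 10 min, 10 °C. Supernatant mixed with o-phenylenediamine (660 µg/ml) and started with 300 mM H2O2; A492 read every 30 s for 5 min. ΔOD/min expressed as % of control activity.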

[10] = Chemical stability assessed as half life of hydrolysis at pH 2; format: physicochemical; settings: buffer
Procedure, shortened: as §1

Rattus norvegicus [11] = experiment: Toxicity in Sprague-Dawley rat assessed as ulcer index at dose molar equivalent to 54 mg/kg, po; format: organism-based; set-up: dose 54 mg/kg, route oral; settings: in vivo
Procedure, shortened: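 Overnight-fasted Sprague-Dawley rats given oral doses equimolar to BPA 54 mg/kg; vehicle controls. Killed 4 h after dosing; stomachs opened along greater curvature, saline-washed and scored: 0 none, 1 punctiform <1 mm, 3 filiform <5 mm, 4 punctiform >1 mm or filiform >5 mm. Mean ± SE of five experiments.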

[12] = Stability in presence of 80% human plasma assessed as half life; format: ADME, cell-free
Procedure, shortened: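 Citrated human plasma diluted 4:1 with isotonic phosphate buffer pH 7.4 (80% plasma), preheated, shaken at 37 °C. Compound added from a 1 mg/ml stock; samples at intervals diluted and read at 253 nm for released BPA. Rate constant and t½ taken from the linear part of the log BPA concentration versus time plot.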

[13] = Antioxidant activity in stomach assessed as superoxide dismutase activity measured per mg of protein (RVb = 325.40 +/- 69 U); format: functional
Mus musculus = experiment: Analgesic activity in mouse assessed as inhibition of acetic acid-induced writhing at 10 mg/kg, po relative to control; format: functional
Procedure, shortened: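 Male LACCA mice (25–35 g), fasted overnight, dosed orally in 0.5% CMC (0.1 ml/10 g) 1 h before 1% acetic acid, 10 ml/kg i.p. Writhes counted over 20 min starting 3 min post-challenge. % inhibition = (1 − Nt/Nc) × 100 versus vehicle controls. Mean ± SE of five experiments.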

Rattus norvegicus [14] = experiment: Antiinflammatory activity in Sprague-Dawley rat assessed as reduction in carrageenan-induced paw edema at dose molar equivalent to 15 mg/kg, po after 4 hrs (RVb = 78.4+/- 2.53%); set-up: scale not given: the % may be the effect or the level left

Row | SMILES | Activity (Rattus norvegicus [1]) | Activity [2] | solubility [3] | Activity [4] | Activity (Rattus norvegicus [5]) | half-life [6] | logP [7] | Activity (Rattus norvegicus [8]) | Activity [9] | half-life [10] | UI (Rattus norvegicus [11]) | half-life [12] | Activity [13] | inhibition in vivo at 10 mg/kg (Mus musculus) | Activity (Rattus norvegicus [14])
1 | COc1cc(OC)c2c(=O)c(OC(=O)Cc3ccc(-c4ccccc4)cc3)c(-c3ccc(OC)c(OC)c3)oc2c1 | 33.1% | 22.4 U/mg protein | 14.5 µg/mL (≈ 26.2 µM) | 6.42 nM | 34.2% | > 38 h | 3.95 | 37.5% | 118.93% | > 100 h | 0.45 | 0.33 h | 223 U/mg protein | 62.4% | 31.6%
2 | O=C(O)Cc1ccc(-c2ccccc2)cc1 [FELBINAC] | 29.1% | 3.52 U/mg protein |  | 22.6 nM | 26.9% |  |  | 26.5% | 238.47% |  | 6.2 |  | 26.2 U/mg protein | 68.6% | 25.2%
